TAAR1 antag: human TAAR1 antagonists, primary screen, Fluo-8 calcium fluorescence, CHO RD-HGA16 cells. 1.5% of 360,000 active. inhibition, % at 3 µM. antagonist. Trace amine-associated receptor 1 (Homo sapiens), Q96RJ0. AID 624466, 2012;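 active = inhibition above a per-plate cutoff, the mean inhibition of test compounds on that plate plus 3 SD, cut at about 49% in these data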
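System: CHO RD-HGA16 cells bearing hTAAR1. Reagent: EC80 β-phenethylamine stimulus. Schedule: seeding 17-24 h prior, 75-min 37 °C, 30-min RT dye loading. Signal: Fluo-8 intracellular calcium dye fluorescence, real-time kinetic reads. Read-out: % inhibition from peak post-agonist over basal fluorescence ratio. Benchmarks: vehicle wells and EC80 agonist wells. Replicates: n of 1.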
OX1R antag-1: antagonists of human orexin 1 receptor (OX1R); OX1R-expressing cells, FRET antagonist read-out; inhibition, % at 6.6 µM; 1.8% of 330,000 active; AID 485270, 2010; in the data active = inhibition mostly above about 38%, no sharp cut-off; inactive = mostly below about 40%
Target sequence (O43613 whole entry, looked up): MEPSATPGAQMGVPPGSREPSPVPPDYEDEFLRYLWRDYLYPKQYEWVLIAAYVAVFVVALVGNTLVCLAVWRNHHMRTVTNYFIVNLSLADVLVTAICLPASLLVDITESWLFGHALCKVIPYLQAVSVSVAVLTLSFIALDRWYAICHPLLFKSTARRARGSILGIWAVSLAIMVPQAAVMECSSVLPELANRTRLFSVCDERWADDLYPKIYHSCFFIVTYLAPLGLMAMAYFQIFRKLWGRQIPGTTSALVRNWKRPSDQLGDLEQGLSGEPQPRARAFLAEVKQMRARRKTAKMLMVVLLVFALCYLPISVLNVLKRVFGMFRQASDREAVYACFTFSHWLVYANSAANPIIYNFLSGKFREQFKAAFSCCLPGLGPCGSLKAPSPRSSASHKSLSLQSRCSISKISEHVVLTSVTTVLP
GPR7 antag: GPR7 receptor antagonists, primary screen, cell-based, fluorescence, single concentration; GPR7-expressing cells, fluorescence antagonist assay; inhibition, % at 4.4 µM; 1.1% of 290,000 active; AID 1861, 2009; in the data active = inhibition above about 16%, passing the limit was not always enough;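 note: cells stimulated with the agonist NPW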
CHO parental Ca: ATP-evoked calcium signal inhibitors, parental CHO, primary screen, counter-screen for OX1R antagonist project, cell-based, fluorescence, Fluo-8 calcium dye. parental CHO-K1, ATP-induced calcium, Fluo-8 fluorescence. inhibition, % at 5.6 µM. 0.63% of 330,000 active. AID 463079, 2010;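 active = inhibition above that plate's mean sample inhibition plus 3 SD, cut at about 26% in these data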
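Material: parental CHO cells / Compound: single nominal dose of 5.6 µM per compound / Signal: Fluo-8 fluorescence / Replicates: singlicate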
TAAR1 ag: human TAAR1 agonists, primary screen, Fluo-8 calcium fluorescence, CHO RD-HGA16 cells; activation, % at 3 µM; 0.99% of 360,000 active; vehicle wells 0%, saturating PEA agonist 100%;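 active = activation above the mean activation of all test compounds in the run plus 3 SD, cut at about 38% in these data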
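Repeats: no replicates (n 1) | Material: CHO-derived RD-HGA16 cells with stable Gα16 and human TAAR1 | Technique: Kinetic Fluo-8 calcium fluorescence | Schedule: 17-24 h seeding, 75 min 37 °C dye, 30 min RT | Evaluation: % activation from peak over basal fluorescence ratio, DMSO-to-PEA scaled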
OX1R antag-2: OX1R (HCRTR1) antagonists, primary screen, fluorescence, CHO/OX1R cells, Fluo-8 calcium, orexin A | Fluo-8 calcium fluorescence | 0.43% of 330,000 active | Orexin/Hypocretin receptor type 1 (Homo sapiens), O43613 | inhibition, % at 5 µM;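 active = inhibition above its plate's threshold, mean inhibition of all tested compounds on the plate plus 3 SD, cut at about 37% in these data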
GPR7 antag conf: GPR7 receptor antagonists, confirmation, cell-based, fluorescence, single concentration | inhibition, % at 4.4 µM | shares compounds with GPR7 antag | GPR7-expressing cells, calcium fluorescence antagonist mode | 52% of 2,400 active; in the data active = inhibition above about 24%;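 note: stimulated with the GPR7 agonist NPW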
MCHR1 antag: MCHR1 antagonists in cells, counter-screen for GPR7 antagonist project, cell-based, fluorescence, human. 62% of 2,400 active. AID 2148, 2009. MCHR1-expressing cells, fluorescence antagonist assay. inhibition, % at 4.4 µM. shares compounds with GPR7 antag; in the data active = inhibition above about 22%
Numbers stand for hits; – = inactive; · = no result given. Only some compounds are listed: those with a hit (about 4.6% of all), similar ones and a draw of the others.

SMILES	TAAR1 antag	OX1R antag-1	GPR7 antag	CHO parental Ca	TAAR1 ag	OX1R antag-2	GPR7 antag conf	MCHR1 antag
O=[N+]([O-])c1c(Nc2ccc(O)cc2)cc(Cl)c2nonc12	62.7	99.4	83.2	61.2	–	75.6	94.0	101.8
CCc1ccccc1N(C(=O)c1snc(C(N)=O)c1N)C(C(=O)NCC1CCCO1)c1ccc(N(C)C)cc1 (configuration not stated)	–	·	–	·	–	·	·	·
O=C(O)c1cccc(N2C(=O)c3cc4cccc(Br)c4cc3C2=O)c1	–	–	37.9	–	–	–	–	–
O=C(Nc1ccccc1)Nc1ccc2c(c1)CCC2	–	·	–	·	–	·	·	·
CN1CCC(NCCC(c2ccc(F)cc2)c2ccc(Cl)cc2)CC1 (configuration not stated)	–	·	46.7	·	–	·	42.8	40.8
C[C@H](CO)N1C[C@H](C)[C@@H](CN(C)CC2CC2)OCc2cnnn2CCCC1=O	–	·	·	·	–	·	·	·
COc1ccc(CN2CCC(C)(Oc3ccc(C(C)=O)cc3)C2)c2ccccc12 (configuration not stated)	–	·	·	·	–	·	·	·
O=C(O)CCC(=O)Nc1ccc(-n2ccc(C(F)(F)F)n2)cc1	–	–	–	–	–	–	·	·
Cc1ccc2nc3n(c(=O)c2c1)-c1ccccc1C(=O)NC3CC(C)C (configuration not stated)	–	·	·	·	–	·	·	·
CCCCCCC12Cc3cc(OC)c(OC)cc3C(O1)c1c(cc(C)oc1=O)O2 (configuration not stated)	–	·	·	·	–	·	·	·
CC(=O)N(c1ccccc1C)C1CCCC1	–	–	–	–	–	–	·	·
CCNC(=O)NC(=O)C(C)OC(=O)c1oc2ccc(OC)cc2c1C (configuration not stated)	–	–	38	–	–	–	–	–
O=C(NCc1ccccc1)[C@@H]1CCCN1C(=O)[C@H]1CCCN1C(=O)c1ccc(OC(F)(F)F)cc1	–	·	·	·	–	·	·	·
CCCOc1ccc(F)cc1-c1cc(C(=O)NCc2cc(OC)cc(OC)c2)[nH]n1	–	·	·	·	–	·	·	·
Cc1ccc(S(=O)(=O)N2C[C@H]3C(=O)C[C@@H](c4ccccc4)N(S(=O)(=O)c4ccccc4)[C@H]3C[C@H]2c2ccccc2)cc1	–	·	·	·	–	·	·	·
CC(=O)c1c(C)[nH]c(C(=O)Nc2cccc(C(F)(F)F)c2)c1C	–	70.3	33.1	37.4	–	44.8	–	59.0
Cc1ccc(NC(=O)CSc2nnc3ccc(-c4cccnc4)nn23)cc1	–	–	·	–	–	–	·	·
CCCCN(CCCC)CC(O)CN(c1cc([N+](=O)[O-])ccc1OC)S(=O)(=O)c1ccccc1 (configuration not stated)	–	–	36.2	–	–	–	41.0	33.6
CC(C)Cc1cc(C(=O)Nc2cccnc2)no1	–	–	–	–	–	–	·	·
O=S1(=O)N[C@H](Cc2ccccc2)COc2cc(Br)ccc21	–	·	·	·	–	·	·	·
O=C(CN1C(=O)C2C3C=CC(C3)C2C1=O)NC1CCCc2ccccc21 (configuration not stated)	–	–	30.2	–	–	–	–	–
O=C(Nc1ccc2c(c1)OCO2)c1ccc2nc([C@@H]3O[C@H](CO)[C@H](O)[C@H](O)[C@H]3O)[nH]c2c1	–	·	·	·	–	·	·	·

High-throughput results from PubChem BioAssay.
